Active and inactive are the calls of the source. No cut-off for these calls is given here.
Experiments:
[1] = molecular target: T1, DNA topoisomerase 1 (Homo sapiens, UniProt P11387); assay: Inhibition of human topoisomerase 1 using supercoiled pBR322 plasmid DNA as substrate after 15 mins by ethidium bromide staining based agarose gel electrophoresis method
T1 sequence (P11387 whole entry): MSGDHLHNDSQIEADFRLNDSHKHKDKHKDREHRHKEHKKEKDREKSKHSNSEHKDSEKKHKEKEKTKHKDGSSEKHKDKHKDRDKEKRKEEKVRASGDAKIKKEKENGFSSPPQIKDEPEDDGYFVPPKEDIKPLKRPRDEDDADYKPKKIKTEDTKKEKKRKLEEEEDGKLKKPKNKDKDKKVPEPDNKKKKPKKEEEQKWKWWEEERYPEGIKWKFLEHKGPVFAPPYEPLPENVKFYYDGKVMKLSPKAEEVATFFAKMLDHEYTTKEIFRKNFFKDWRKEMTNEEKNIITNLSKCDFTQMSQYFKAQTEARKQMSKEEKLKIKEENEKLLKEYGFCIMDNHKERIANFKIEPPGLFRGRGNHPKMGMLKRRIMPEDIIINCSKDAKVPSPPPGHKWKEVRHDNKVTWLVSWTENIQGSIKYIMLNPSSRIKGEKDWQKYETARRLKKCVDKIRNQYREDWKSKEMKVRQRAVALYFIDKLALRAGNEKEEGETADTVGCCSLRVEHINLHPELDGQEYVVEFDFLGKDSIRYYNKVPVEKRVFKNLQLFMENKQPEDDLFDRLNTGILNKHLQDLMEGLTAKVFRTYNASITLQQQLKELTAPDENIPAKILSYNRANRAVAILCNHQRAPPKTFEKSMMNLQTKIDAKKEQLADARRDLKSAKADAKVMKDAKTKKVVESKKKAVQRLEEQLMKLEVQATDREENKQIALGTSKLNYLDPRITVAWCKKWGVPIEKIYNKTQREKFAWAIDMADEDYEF
How it was run: (§1)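 hTopo I (1 unit) relaxed 0.3 μg supercoiled plasmid in 50 mM Tris-HCl pH 7.5, 100 mM NaCl, 10 mM MgCl2, 1 mM DTT, 50 μg/ml BSA with varied compound concentrations, at 37°C for 15 min.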

[2] = system: Calf thymus DNA; assay: Binding affinity to calf thymus DNA assessed as bathochromic shift at 25 uM by fluorescence spectra analysis; type: nucleic-acid assay; details: Bos taurus
How it was run: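 Compound at 25 μM, with calf thymus DNA at 0 or 400 μM, in 10 mM Tris-HCl pH 7.4 at room temperature; final DMSO ≤5%. Emission spectra were recorded from 320–600 nm to look for a bathochromic shift. DNA was dissolved in the same buffer, checked by A260/A280 (1.8–1.9) and quantified at 260 nm (ε 6600 M−1 cm−1 per nucleotide).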

[3] = Binding affinity to d(CCTTACGTGCATAGTCATTCATGACCG) dsDNA (unknown origin) assessed as bathochromic shift at 25 uM by fluorescence spectra analysis
How it was run: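 The 27-bp duplex was made by annealing complementary strands 1:1 at 95°C for 2 min, then cooling to room temperature. Compound at 25 μM, with dsDNA at 0–200 μM, in 10 mM Tris-HCl pH 7.4 at room temperature; DMSO ≤5% final. Spectra and intensity were read after blank subtraction, normalized to the no-DNA signal; technical replicates, n=3.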

[4] = molecular target: T2, DNA topoisomerase 1 (Homo sapiens) (UniProt P11387); assay: Inhibition of human topoisomerase 1 at 200 uM using supercoiled pBR322 plasmid DNA as substrate after 15 mins by ethidium bromide staining based agarose gel electrophoresis method relative to control; how it was run: as §1
T2 sequence (whole entry): T1 sequence (P11387 whole entry)

[5] = system: Panel NCI-60 (60 carcinoma cell lines); assay: Antiproliferative activity against human NCI60 cells; type: functional

Compound | IC50 [1] | also measured
COc1c(N2CC[C@@H](N)C2)c(F)cc2c(=O)c(C(=O)O)cn(Cc3ccc(-c4ccccc4)cc3)c12 | 92.2 µM | 
NC[C@@H]1CCN(c2cc3c(cc2F)c(=O)c(C(=O)O)cn3Cc2ccc(-c3ccccc3)cc2)C1 | 15.6 µM | Activity [2]: inactive; Activity [3]: inactive
NC[C@@H]1CCN(c2ccc3c(=O)c(C(=O)O)cn(Cc4ccc(-n5cccn5)cc4)c3c2)C1 | 61 µM | 
O=C(O)c1cn(Cc2ccc(-c3ccccc3)cc2)c2cc(NC[C@@H]3CCNC3)c(F)cc2c1=O | 104 µM | 
CNCCCCNc1c(F)cc2c(=O)c(C(=O)O)cn(Cc3ccc(-c4ccccc4)cc3)c2c1OC | > 200 µM | inhibition [4]: 10%
NC[C@@H]1CCN(c2ccc3c(=O)c(C(=O)O)cn(Cc4ccc(-c5ccccc5)cc4)c3c2)C1 | 61.2 µM | 
NCCNc1cc2c(cc1F)c(=O)c(C(=O)O)cn2Cc1ccc(-c2ccccc2)cc1 | 72.8 µM | 
CNCCCNc1c(F)cc2c(=O)c(C(=O)O)cn(Cc3ccc(-c4ccccc4)cc3)c2c1OC | 101 µM | 
O=C(O)c1cn(Cc2ccc(-n3cccn3)cc2)c2cc(NC[C@H]3CCNC3)c(F)cc2c1=O | 187 µM | 
CNC(=O)c1cn(Cc2ccc(-c3ccccc3)cc2)c2c(OC)c(NC)c(F)cc2c1=O |  | inhibition [4]: inactive
COc1c(N2CC[C@@H](CO)C2)c(F)cc2c(=O)c(C(=O)O)cn(Cc3ccc(-c4ccccc4)cc3)c12 | > 200 µM | inhibition [4]: 10%
CNCCCCNc1cc2c(cc1F)c(=O)c(C(=O)O)cn2Cc1ccc(-c2ccccc2)cc1 | 88.3 µM | 
COc1c(N2CC[C@@H](CN)C2)c(F)cc2c(=O)c(C(N)=O)cn(Cc3ccc(-c4ccccc4)cc3)c12 | 184 µM | 
CNCCNc1c(F)cc2c(=O)c(C(=O)O)cn(Cc3ccc(-c4ccccc4)cc3)c2c1OC | > 200 µM | inhibition [4]: 10%
CNCCCNc1cc2c(cc1F)c(=O)c(C(=O)O)cn2Cc1ccc(-c2ccccc2)cc1 | 63.6 µM | 
COc1c(N2CC[C@@H](C(N)=O)C2)c(F)cc2c(=O)c(C(=O)O)cn(Cc3ccc(-c4ccccc4)cc3)c12 | > 200 µM | inhibition [4]: 10%
N[C@@H]1CCN(c2cc3c(cc2F)c(=O)c(C(=O)O)cn3Cc2ccc(-c3ccccc3)cc2)C1 | 63.6 µM | 
O=C(O)c1cn(Cc2ccc(-c3ccccc3)cc2)c2cc(NC[C@H]3CCNC3)c(F)cc2c1=O | 100 µM | 
CN[C@@H]1CCN(c2c(F)cc3c(=O)c(C(=O)O)cn(Cc4ccc(-c5ccccc5)cc4)c3c2OC)C1 | 57.7 µM | 
O=C(O)c1cn(Cc2ccc(-n3cccn3)cc2)c2cc(N3CC4CNCC4C3)c(F)cc2c1=O (centres undefined) | 173 µM | 
CNC(=O)c1cn(Cc2ccc(-c3ccccc3)cc2)c2c(OC)c(N3CC[C@@H](CN)C3)c(F)cc2c1=O | 82.1 µM | 
O=C(O)c1cn(Cc2ccc(-c3ccccc3)cc2)c2cc(N3CC4CNCC4C3)c(F)cc2c1=O (centres undefined) | 33.3 µM | 
COc1c(N2CC[C@@H](CN)C2)c(F)cc2c(=O)c(C(=O)NO)cn(Cc3ccc(-c4ccccc4)cc3)c12 | 35.9 µM | 

Compound | IC50 [1] | also measured
CNC[C@@H]1CCN(c2c(F)cc3c(=O)c(C(=O)O)cn(Cc4ccc(-c5ccccc5)cc4)c3c2OC)C1 | 155 µM | 
COc1c(N2CC[C@@H](CN)C2)c(F)cc2c(=O)c(C(=O)O)cn(Cc3ccc4ccccc4c3)c12 |  | GI50 [5]: 3.1 µM
O=C(O)c1cn(Cc2ccc(-c3ccccc3)cc2)c2cc(N3C[C@H]4CCNC[C@H]4C3)c(F)cc2c1=O | 61 µM | 
CNCCNc1cc2c(cc1F)c(=O)c(C(=O)O)cn2Cc1ccc(-c2ccccc2)cc1 | > 200 µM | inhibition [4]: 10%
COc1c(F)c(F)cc2c(=O)c(C(=O)O)cn(Cc3ccc(-c4ccccc4)cc3)c12 |  | inhibition [4]: inactive
NC[C@@H]1CCN(c2cc3c(cc2F)c(=O)c(C(=O)O)cn3Cc2ccc(-c3ccc(F)cc3)cc2)C1 | 69.6 µM | 
COc1c(N2CC[C@@H](CN)C2)c(F)cc2c(=O)c(C(=O)O)cn(Cc3ccc(-n4cccn4)cc3)c12 | > 200 µM | inhibition [4]: 10%
COc1c(N2CC[C@@H](N)C2)c(F)cc2c(=O)c(C(=O)O)cn(Cc3ccc(-c4ccc(F)cc4)cc3)c12 | 58.6 µM | 
COc1c(N2CC[C@@H](CN)C2)c(F)cc2c(=O)c(C(=O)O)cn(Cc3cc(-c4ccccc4)no3)c12 | 178 µM | 
CNC[C@@H]1CCN(c2cc3c(cc2F)c(=O)c(C(=O)O)cn3Cc2ccc(-c3ccccc3)cc2)C1 | 168 µM | 
NC[C@@H]1CCN(c2cc3c(cc2F)c(=O)c(C(=O)O)cn3Cc2nc(-c3ccncc3)no2)C1 | > 200 µM | inhibition [4]: 10%
COc1c(NCCN)c(F)cc2c(=O)c(C(=O)O)cn(Cc3ccc(-c4ccccc4)cc3)c12 | > 200 µM | inhibition [4]: 10%
COC(=O)c1cn(Cc2ccc(-c3ccccc3)cc2)c2c(OC)c(N3CC[C@@H](CN)C3)c(F)cc2c1=O | 71.4 µM | 
COc1c(N2CC[C@@H](CN)C2)c(F)cc2c(=O)c(C(=O)O)cn(Cc3ccc(-c4ccc(F)cc4)cc3)c12 | 60.9 µM | 
COc1c(N2CC[C@@H](CN)C2)c(F)cc2c(=O)c(C(=O)O)cn(Cc3ccc(-c4ccccc4)cc3)c12 |  | Activity [2]: inactive; Activity [3]: inactive; GI50 [5]: 1.9 µM
NC[C@@H]1CCN(c2cc3c(cc2F)c(=O)c(C(=O)O)cn3Cc2cc(-c3ccccc3)no2)C1 | 58.3 µM | 
O=C(O)c1cn(Cc2ccc(-n3cccn3)cc2)c2cc(NC[C@@H]3CCNC3)c(F)cc2c1=O |  | inhibition [4]: 10%
CN[C@@H]1CCN(c2cc3c(cc2F)c(=O)c(C(=O)O)cn3Cc2ccc(-c3ccccc3)cc2)C1 | 34.8 µM | 
CNC[C@@H]1CCN(c2cc3c(cc2F)c(=O)c(C(=O)O)cn3Cc2ccc(-n3cccn3)cc2)C1 | > 200 µM | inhibition [4]: 10%
CC(c1nc(-c2ccncc2)no1)n1cc(C(=O)O)c(=O)c2cc(F)c(N3CC[C@@H](CN)C3)cc21 (some centres undefined) | > 200 µM | inhibition [4]: 10%
O=C(O)c1cn(Cc2ccc(-n3cccn3)cc2)c2cc(N3C[C@H]4CCNC[C@H]4C3)c(F)cc2c1=O | 31.3 µM | 
NC[C@@H]1CCN(c2cc3c(cc2F)c(=O)c(C(=O)O)cn3Cc2ccc(-n3cccn3)cc2)C1 | 91.6 µM | 

Reference: ChEMBL document CHEMBL4346697, “Probing structural requirements for human topoisomerase I inhibition by a novel N1-Biphenyl fluoroquinolone” (Eur J Med Chem, 2019)
